Measurements: ChEMBL document CHEMBL1122366, “Potential antiatherosclerotic agents. 3. Substituted benzoic and non benzoic acid analogues of cetaben” (1983)
“And” between values parts separate entries of the source, which are not always exact repeats. Equal values may be shown once.

Tests used:
Rattus norvegicus [1] = experiment: In vivo sterol lowering activity at dose of 0.10 % of the diet; format: functional
Procedure, shortened: (§1)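 Normal rats were dosed in the diet. Serum sterol and triglyceride levels were measured and expressed as the mean percent of control values. Significance versus control was reported at p < 0.05, 0.01 and 0.001.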

Rattus norvegicus [2] = experiment: In vivo triglyceride lowering activity dosed at 0.10 % of the diet.; format: functional; procedure, shortened: as §1
[3] = molecular target: T1, Sterol O-acyltransferase 1 (Rattus norvegicus) (UniProt O70536); experiment: In vitro inhibition of acyl coenzyme A:cholesterol acyltransferase; parameters: concentration or dose not given beside the values; conditions: concentration not given here
T1 sequence (whole entry): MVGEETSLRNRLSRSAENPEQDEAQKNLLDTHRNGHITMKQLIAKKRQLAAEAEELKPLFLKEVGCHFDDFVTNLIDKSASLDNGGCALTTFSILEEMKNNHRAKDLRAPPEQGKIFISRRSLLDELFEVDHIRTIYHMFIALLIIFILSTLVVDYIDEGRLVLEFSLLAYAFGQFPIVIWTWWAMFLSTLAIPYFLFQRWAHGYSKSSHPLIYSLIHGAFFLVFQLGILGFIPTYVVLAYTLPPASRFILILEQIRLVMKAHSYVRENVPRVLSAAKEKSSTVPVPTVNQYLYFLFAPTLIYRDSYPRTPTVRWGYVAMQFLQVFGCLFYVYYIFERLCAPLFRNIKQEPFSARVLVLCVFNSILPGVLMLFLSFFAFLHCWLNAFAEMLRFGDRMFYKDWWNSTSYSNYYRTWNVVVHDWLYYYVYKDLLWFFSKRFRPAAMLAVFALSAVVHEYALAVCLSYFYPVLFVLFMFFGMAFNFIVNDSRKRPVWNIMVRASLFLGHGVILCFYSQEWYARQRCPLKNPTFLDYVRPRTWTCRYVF
Procedure, shortened: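 Enzyme fatty acyl-CoA:cholesterol acyltransferase (ACAT), assayed in vitro at a single drug concentration of 5.2 μg/mL. The value is the mean percent inhibition of enzyme activity.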

SMILES	inhibition [3]	serum sterol level, percent of control (Rattus norvegicus [1]) [%]	serum triglyceride, percent of control (Rattus norvegicus [2]) [%]	Diet (Rattus norvegicus [2]) [%]
CCCCCCCCCCCCCCCCNc1ccc(C(=O)OCC2COC(c3ccccc3)O2)cc1 (configuration not stated)	–	84	<50	–
CCCCCCCCCCCCCCCCN(C(C)=O)c1ccc(C(=O)OCC(COC(C)=O)OC(C)=O)cc1 (configuration not stated)	12%	101	111	–
CCCCCCCCCCCCCCCCNc1ccc(C(C#N)O[Si](C)(C)C)cc1 (configuration not stated)	0%	82	<36	–
CCCCCCCCCCCCCCCCNc1ccc(C(=O)Oc2cccnc2)cc1	< 22%	93	–	92
CCCCCCCCCCCCCCCCNc1ncc(C(=O)OCC)cn1	13%	–	–	–
CCCCCCCCCCCCCCCCNc1ccc(C(=O)OC2CCCCCC2)cc1	0%	<87	84	–
CCCCCCCCCCCCCCCCNc1ccc(C(=O)OCC)c(F)c1	–	90	<68	–
CCCCCCCCCCCCCCCCNc1ccc(C(=O)Oc2ccc(C(=O)OC(C)(C)C)cc2)cc1	–	103	<67	–
CCCCCCCCCCCCCCCCNc1ccc(C#N)cc1.Cl	–	100	88	–
CCCCCCCCCCCCCCCCN(CC)c1ccc(C(=O)O)cc1	< 72%	–	–	–
CCCCCCCCCCCCCCCCNc1ccc(C#N)cc1	8% and < 30%	–	–	–
CCCCCCCCCCCCCCCCNc1csc(C(=O)OCC)c1	< 24%	112	–	–
CCCCCCCCCCCCCCCCNc1ccc(CO)cc1.Cl	–	99	100	–

The next lines start with results.

inhibition [3]	SMILES	serum sterol level, percent of control (Rattus norvegicus [1]) [%]	serum triglyceride, percent of control (Rattus norvegicus [2]) [%]	Diet (Rattus norvegicus [2]) [%]
< 23%	CCCCCCCCCCCCCCCCNc1ccc(C(=O)OC)c(F)c1	99	79	–
0%	CCCCCCCCCCCCCCCCNc1ccc(CCCC(=O)OCC)cc1	99	76	–
34%	CCCCCCCCCCCCCCCCNc1ccc(C(O)C(N)=O)cc1 (configuration not stated)	94	57	–
< 22%	CCCCCCCCCCCCCCCCN(C(C)=O)c1ccc(CO)cc1	99	105	–
0%	CCCCCCCCCCCCCCCCN(C)c1ccc(C(=O)OCC(O)CO)cc1 (configuration not stated)	99	93	–
0%	CCCCCCCCCCCCCCCCN(C(C)=O)c1ccc(C(=O)OCC(O)CO)cc1 (configuration not stated)	106	110	–
9%	CCCCCCCCCCCCCCCCNc1ccc(C(=O)OCC(O)COCC)cc1 (configuration not stated)	<68	<47	–
0%	CCCCCCCCCCCCCCCCN(C(=O)C(F)(F)F)c1ccc(C(=O)NO)cc1	96	91	–
5%	CCCCCCCCCCCCCCCCNc1ccc(C(=O)OCC)cc1F	105	74	–
< 77%	CCCCCCCCCCCCCCCCNc1ccc(C(=O)NS(=O)(=O)c2ccc(C)cc2)cc1	–	–	–
< 43%	CCCCCCCCCCCCCCCCNc1ccc(C(=O)CC(=O)OC)cc1	<84	<47	–
10% and 16%	CCCCCCCCCCCCCCCCNc1ccc(CO)cc1	–	–	–
0%	CCCCCCCCCCCCCCCCNc1ccc(C(=O)OCC(O)CO)cc1 (configuration not stated)	–	–	–
10%	CCCCCCCCCCCCCCCCNc1ccc(C(=O)OC/C=C/COC(=O)c2ccc(NCCCCCCCCCCCCCCCC)cc2)cc1	91	–	–
